Source: PubChem (several laboratories)
The full list was thinned out, with hits kept by preference.
Glyco luc inh = N-linked glycosylation inhibition | D54 ERlucT glycosylation luciferase reporter, 24 h; percent of 100 nM tunicamycin response | reporter increase, % at 12.5 µM | hit rate 0.23% among 360,000 | AID 588692;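 active = mean luciferase reporter signal, scaled so untreated is 0 and the glycosylation-blocking control 100, at or above a set limit in every replicate; inconclusive = mean reaches the limit but not every replicate does; inactive = mean below the limit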;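 also: luciferase carries N-glycosylation sites so blocking glycosylation raises the light; 0% = median of neutral control wells and 100% = median of 100 nM tunicamycin wells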
T cell modulator = T cell immune modulators affecting CD8 T cell-vesicle binding; response (vesicle binding), % at 7 µM; hit rate 0.068% among 330,000; 2C CD8+ T cell-vesicle binding, flow cytometry; stronger effect = lower value; AID 2052;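 active = response, share of CD8 T cells binding vesicles, and their 90th percentile fluorescence all below set limits, cut at about 80% in these data, passing the limit was not always enough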;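 also: values below 100% mean blocked vesicle binding to the CD8+ T cells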
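Material: murine 2C transgenic CD8+ T lymphocytes / Also added: QL9-peptide-loaded Drosophila micro-vesicles bearing Ld, ICAM-1 and B7-1 / Schedule: binding step 1.5 h, 37 °C, antibody labelling 20 min, ice / Signal: flow cytometry, PE anti-B7-1 (FL2) versus Alexa647 anti-CD8 (FL8), PFA-fixed / Evaluation: percent CD8+ FL2 mean versus row control / Benchmarks: naked versus QL9-loaded vesicles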
ALR H2O2 inh = human ALR oxidase inhibition via reduced H2O2; AID 485317; hit rate 3.8% among 290,000; purified ALR, DTT oxidation, H2O2 HRP-luminol luminescence; inhibition, % (no concentration beside the values); P55789;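 active = mean replicate inhibition above about 79%, with every replicate also reaching it, limit read from the data; inconclusive = only one of the two criteria met; inactive = mean below limit and not every replicate reaching it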
Target sequence (P55789 whole entry, looked up): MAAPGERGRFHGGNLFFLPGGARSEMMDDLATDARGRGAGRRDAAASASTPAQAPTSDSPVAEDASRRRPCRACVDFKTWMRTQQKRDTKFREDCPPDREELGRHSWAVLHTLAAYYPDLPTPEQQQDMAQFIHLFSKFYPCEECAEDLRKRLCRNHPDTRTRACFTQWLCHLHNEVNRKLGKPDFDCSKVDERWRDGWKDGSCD
An asterisk follows results filed as active; ? = inconclusive; · = no result given.

SMILES	Glyco luc inh	T cell modulator	ALR H2O2 inh
Cc1ccc(-c2n[nH]c(=S)n2/N=C/c2ccc(C(=O)O)cc2)cc1	1.4	331.7	89.9*
Nc1cc(N)cc(-c2nc3ccccc3[nH]2)c1	2.4	247.7	20.0
Clc1ccc2c(NNc3ccccc3Cl)ccnc2c1	-3.0	614.3	-0.2
O=C(/C=C/Sc1ccccc1)c1ccc(Cl)cc1	43.8*	328.1	-19.8
CCOC(=O)c1ccc(NC(=O)CSc2nc3c(c(=O)n2CC)SC(C)C3)cc1 (stereo not given)	-1.5	298.5	98.6*
COc1ccccc1NC(=O)CSc1nc2nccnc2c(=O)n1Cc1cccs1	-0.4	309.3	95.8*
CCCCOc1ccc(-c2c(C(=O)Nc3ccccc3)c(C)[nH]c(=S)c2C#N)cc1	1.4	320.5	12.1
C[C@H](CO)N1C[C@H](C)[C@@H](CN(C)S(=O)(=O)c2ccccc2)Oc2c(NS(=O)(=O)c3ccc(F)cc3)cccc2C1=O	-1.4	296.7	1.9
CC(C)OCCCNC(=O)c1cn(C)c2ccc(S(=O)(=O)N3CCCC3)cc2c1=O	-0.4	442.1	0.6
CSc1ncccc1C(=O)NNC(=O)c1ccc(NS(=O)(=O)c2cccs2)cc1	2.8	384.7	7.3
COc1cc(/C=C2\SC(=S)N(NS(=O)(=O)c3ccc(C)cc3)C2=O)cc(OC)c1OC	0.4	309.3	·
COc1cc(/C=C2/C(=O)NN(c3cccc(Cl)c3)C2=O)cc(OC)c1O	6.9	178.3	91.0*
COc1ccccc1Cc1c(-c2ccc(C)cc2)nc2ccc(Cl)cn12	-1.7	·	·
O=C(CSC1=NCCN1)NC(c1ccccc1)c1ccccc1	1.3	355.8	98.7*
Cc1ccc(-c2nc(CS(=O)(=O)CC(=O)NCc3cccc(F)c3)c(C)o2)cc1	2.7	599.2	-3.3
CCc1cn(C2CC(O)C(CO)O2)c(=O)[nH]c1=O (stereo not given)	2.3	315.5	·
N#Cc1c(NC(=O)CSc2nnc(-c3ccco3)n2-c2ccccc2)sc2c1CCC2	1.3	310.5	4.7
CC(=O)Nc1ccc(S(=O)(=O)Nc2nc3ccccc3nc2Nc2ccc(O)c(C(=O)O)c2)cc1	0.6	197.9	98.8*
COc1cccc(S(=O)(=O)NCC(=O)N2CCCC2)c1	1.9	280.9	·
COC(=O)c1ccc(N2NC(=O)/C(=C/c3ccc(OC)c(OC)c3)C2=O)cc1	0.1	208.4	11.8
CCOC(=O)/C=C(\C)Sc1cc(=O)oc2ccccc12	25.1*	207.8	27.5
COc1ccccc1N=CC1=C(O)CC(c2ccccc2)CC1=O (stereo not given)	27.6*	321.3	1.4
Cc1cc(C)cc(N(CCC#N)C(=O)CSc2nc3nc(C)cc(C)n3n2)c1	-0.9	101.7	-0.9
C(#Cc1ccccc1)CN1CCCCC1	0.4	525.3	-3.3
Cc1ccc(N2NC(=O)/C(=C\c3cc4c(cc3[N+](=O)[O-])OCO4)C2=O)cc1C	23.3	449.0	94.0*
SMILES	Glyco luc inh	T cell modulator	ALR H2O2 inh
CCOC(=O)NC(=O)c1cn(Nc2ccccc2)c(=O)[nH]c1=O	3.5	287.1	8.2
O=C(c1ccccc1)N1CCN(C(=O)c2ccc([N+](=O)[O-])cc2)CC1	0.7	281.9	-5.4
CCCCN(C)C(=O)c1sc(=O)n(Cc2c(C)cccc2C)c1C	-5.4	·	·
O=C(CCl)NC(=O)NC12CC3CC(CC(C3)C1)C2	1.8	700.0	85.8*
COC(=O)c1ccc(NC(=O)COc2ccc(S(=O)(=O)NC(C)(C)C)cc2)cc1	0.4	239.5	1.9
CCC(Oc1ccccc1)C(=O)Nc1ncc([N+](=O)[O-])s1 (stereo not given)	0.0	250.9	96.7*
Nc1nc(=O)n(C2CC(O)C(CO)O2)cc1F (stereo not given)	-1.5	·	·
Nc1cc([N+](=O)[O-])ccc1Nc1ccc(O)cc1	3.9	299.9	98.8*
Cn1cnnc1SCC(=O)c1cc2ccccc2o1	2.7	745.5	88.1*
CC(C(=O)C12CC3CC(CC(C3)C1)C2)N1CCOCC1 (stereo not given)	3.5	381.2	-5.3
CCCCSCc1nc2nc(Cl)c(Cl)nc2[nH]1	-2.1	·	·
COc1cc(C(=O)OCCN2CCCCC2)ccc1O	2.9	380.6	50.1
COc1ccc(N2CCN(CCC3Oc4cc([N+](=O)[O-])ccc4NC3=O)CC2)cc1 (stereo not given)	-2.4	197.1	86.0*
COc1ccccc1NC(=O)NCCN1CCN(c2cccc(Cl)c2)CC1	0.8	962.1	4.0
Cc1c(Br)c(O)c(Br)c(O)c1/C=N/n1c(-c2ccccc2)n[nH]c1=S	-1.8	556.1	97.7*
O=C(NC(c1ccccc1)c1ccccc1)c1ccc(=O)[nH]n1	0.5	171.2	-4.6
O=C(O)CC/C(=N\Nc1ccc([N+](=O)[O-])cc1S(=O)(=O)N1CCOCC1)c1cccs1	-0.1	311.3	·
CC(C)COc1ccc(C(=O)CCN2CCCCC2)cc1	-6.0	208.9	0.4
Cc1occc1-c1n[nH]c(=S)n1-c1ccccc1	0.7	248.1	94.3*
COc1ccc(NC(=O)CSc2nnc(C)n2C2CCCCC2)cc1	-2.5	206.2	-2.3
COc1cccc(CNc2nc3ccccc3n2C(C)C)c1O	-0.5	·	·
Cc1ccc(CS(=O)Cc2ccc(C(=O)N3CCN(c4ccccc4)CC3)o2)cc1 (stereo not given)	0.7	335.2	94.3*
COc1ccc(NCc2nnc(-c3ccccc3)o2)cc1	1.3	815.6	43.0
Cc1cc(Br)ccc1NC(=O)CN(C)C(=O)C1=COCCO1	-0.4	416.0	-2.5
O=C(O)c1cccc(NS(=O)(=O)c2cc(S(=O)(=O)c3ccc(Cl)cc3)ccc2Cl)c1	1.2	249.2	-3.5
SMILES	Glyco luc inh	T cell modulator	ALR H2O2 inh
CN(C)c1ccc(NC(=O)C2C3C=CC(C3)C2C(=O)O)cc1 (stereo not given)	-12.8	207.5	99.2*
O=C(CSc1ccccc1)Nc1ccc2c(c1)OCCO2	-13.2	274.2	-5.5
CC1CCCCN1CCCNC(=O)C1CCN(c2nnc(-n3cccc3)s2)CC1 (stereo not given)	1.0	135.8	-4.5
O=C(C1CCC1)N1CCCc2cc(S(=O)(=O)N3CCN(c4ccccc4)CC3)ccc21	-1.9	495.5	1.0
COC(=O)c1ccc(CSc2ncnc3c2nnn3-c2ccc(F)cc2)o1	0.8	406.3	98.7*
CCCCN(c1ccccc1)S(=O)(=O)c1cccc(C(=O)Nc2c(C)n(C)n(-c3ccccc3)c2=O)c1	2.6	·	·
COC(=O)c1sc(NC(=O)CN2CCN(c3cccc(Cl)c3)CC2)c(C(=O)OC)c1C	-3.5	·	·
COc1ccc(Nc2c(-c3ccco3)nc3cccc(C)n23)cc1	-1.4	255.5	·
COc1cc(NC(=O)c2ccc(S(=O)(=O)N(C)c3ccccc3)cc2)cc(OC)c1	-0.7	193.6	·
O=C(NCCCN1CCOCC1)C(=O)N/N=C/c1c2ccccc2cc2ccccc12	0.1	537.4	-5.6
O=C(CCN1C(=O)/C(=C/c2cccs2)SC1=S)Nc1ccc(C(=O)O)c(O)c1	0.0	601.4	79.2*
COc1cc(C#N)c(NC(=O)CN2CCC(C(N)=O)CC2)cc1OC	4.1	214.0	-16.7
CN(CC(=O)Nc1ccc(Cl)c(C(F)(F)F)c1)C(=O)Cc1ccsc1	4.3	765.6	-11.7
O=C(Nc1cccc2ccccc12)NC(Cc1ccccc1)C(=O)O (stereo not given)	3.1	333.3	-35.6
Oc1c(Br)cc(/C=N/NC(=S)NCc2ccco2)cc1Br	-1.6	264.3	89.5*
CCc1nc(SCC(=O)NNC(=O)c2ccc(OC)cc2)c2ccccc2n1	1.6	189.5	-3.6
Cc1ccc(-c2nc(SC(C)C(=O)N3CCCC3)n[nH]2)cc1 (stereo not given)	2.1	592.8	·
